Data: ChEMBL document CHEMBL3286337, “Synthesis, biological evaluation and structure-activity relationships of new phthalazinedione derivatives with vasorelaxant activity” (Eur J Med Chem, 2014)
Calls of active or inactive are those of the source. No cut-off for these calls is given here.

Legend:
Aorta [1] = assay: Vasorelaxant activity in Wistar rat endothelium-denuded thoracic aortic rings assessed as inhibition of phenylephrine-induced contraction; format: functional, tissue-based
Aorta [2] = assay: Vasorelaxant activity in Wistar rat endothelium-intact thoracic aortic rings assessed as inhibition of phenylephrine-induced contraction; format: functional, tissue-based
Aorta [3] = assay: Vasorelaxant activity in Wistar rat endothelium-intact thoracic aortic rings assessed as inhibition of phenylephrine-induced contraction at 200 uM; format: functional
Aorta [4] = assay: Vasorelaxant activity in Wistar rat endothelium-denuded thoracic aortic rings assessed as inhibition of phenylephrine-induced contraction at 200 uM; format: functional, tissue-based
[5] = Cytotoxicity against rat A7r5 cells assessed as reduction of cell viability at 50 uM after 24 hrs by MTT assay; format: cell-based; settings: a7r5, 24 h
How it was run: (§1)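 A7r5 embryonic rat aorta smooth muscle cells seeded at 20 × 10^3/cm^2 and incubated overnight. Compounds added with DMSO (1%) for 24 h; untreated cells served as negative control. MTT solution (5 mg/ml in PBS) added, 2 h at 37 C, absorbance read at 540 nm. Viability = A(treatment)/A(negative control) × 100%. Mean ± S.E.M of at least 5 experiments.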

[6] = Cytotoxicity against rat A7r5 cells assessed as reduction of cell viability at 25 uM after 24 hrs by MTT assay; format: cell-based; settings: a7r5, 24 h; how it was run: as §1
Aorta [7] = assay: Vasorelaxant activity in Wistar rat endothelium-denuded thoracic aortic rings assessed as inhibition of phenylephrine-induced contraction relative to endothelium-intact thoracic aortic rings in presence of 1 uM of acetylcholine; format: functional

Compound	EC50 (Aorta [1])	EC50 (Aorta [2])	further results
Cn1c(=O)c2ccccc2c(=O)n1CCNC(=O)OC(C)(C)C	14.6 µM	2.44 µM	
Cn1c(=O)c2c(Cl)cccc2c(=O)n1CCCBr	27.2 µM	6.61 µM	
Cn1c(=O)c2c(Cl)cccc2c(=O)n1CCBr	32.5 µM	7.35 µM	
Nc1cc(-c2ccncc2)c[nH]c1=O [INAMRINONE]	28 µM	17 µM	
Cn1c(=O)c2cccc(Cl)c2c(=O)n1CCN			inhibition at 200 µM (Aorta [3]): 50%; inhibition (Aorta [4]): inactive
Cn1c(=O)c2c(Cl)cccc2c(=O)n1CCNC(=O)OC(C)(C)C	5.57 µM	2.53 µM	Activity [5]: Toxic; Activity [6]: Non-toxic
Cn1c(=O)c2cccc(Cl)c2c(=O)n1CCNC(=O)OC(C)(C)C	13.3 µM	3.45 µM	Activity [5]: Toxic; Activity [6]: Non-toxic
Cn1c(=O)c2ccccc2c(=O)n1CCCN			inhibition at 200 µM (Aorta [3]): 50%; inhibition (Aorta [4]): inactive
Cn1[nH]c(=O)c2ccccc2c1=O			inhibition (Aorta [3]): inactive; inhibition (Aorta [4]): inactive
Cn1c(=O)c2c(Cl)cccc2c(=O)n1CCN=[N+]=[N-]	13.1 µM	4.12 µM	
Cn1c(=O)c2ccccc2c(=O)n1CCN			inhibition at 200 µM (Aorta [3]): 50%; inhibition (Aorta [4]): inactive
NNc1nncc2ccccc12 [HYDRALAZINE]	1320 µM	1180 µM	
Cn1c(=O)c2c(Cl)cccc2c(=O)n1CCCN=[N+]=[N-]	11.7 µM	2.33 µM	
Cn1c(=O)c2ccccc2c(=O)n1CCCBr	15.5 µM	3.1 µM	
Cn1c(=O)c2cccc(Cl)c2c(=O)n1CCCN=[N+]=[N-]	7.44 µM	4.31 µM	Activity [5]: Toxic; Activity [6]: Non-toxic
CN1C(=O)CN=C(c2ccccc2)c2cc(Cl)ccc21 [DIAZEPAM]	77.2 µM	69 µM	
Cn1c(=O)c2ccccc2c(=O)n1CCBr	8.46 µM	1.7 µM	
Cn1[nH]c(=O)c2cccc(Cl)c2c1=O			inhibition (Aorta [3]): inactive; inhibition (Aorta [4]): inactive
Cn1c(=O)c2ccccc2c(=O)n1CCCNC(=O)OC(C)(C)C	23.6 µM	3.96 µM	
Cn1c(=O)c2cccc(Cl)c2c(=O)n1CCN=[N+]=[N-]	13.2 µM	6.35 µM	
Cn1c(=O)c2c(Cl)cccc2c(=O)n1CCCN	30.2 µM	8.51 µM	inhibition (INH) (Aorta [7]): 53.6%
Cn1c(=O)c2cccc(Cl)c2c(=O)n1CCCN		44.7 µM	inhibition (Aorta [4]): inactive
Cn1c(=O)c2cccc(Cl)c2c(=O)n1CCCNC(=O)OC(C)(C)C	18.2 µM	4.78 µM	Activity [5]: Toxic; Activity [6]: Non-toxic
Cn1c(=O)c2cccc(Cl)c2c(=O)n1CCCBr	6.71 µM	3.36 µM	
Cn1c(=O)c2c(Cl)cccc2c(=O)n1CCCNC(=O)OC(C)(C)C	4.85 µM	2.15 µM	Activity [5]: Toxic; Activity [6]: Non-toxic
Cn1c(=O)c2ccccc2c(=O)n1CCCN=[N+]=[N-]	3.71 µM	2.35 µM	
Cn1c(=O)c2c(Cl)cccc2c(=O)n1CCN		48.7 µM	inhibition (Aorta [4]): inactive
Cn1c(=O)c2cccc(Cl)c2c(=O)n1CCBr	20.2 µM	7.95 µM	
Cn1c(=O)c2ccccc2c(=O)n1CCN=[N+]=[N-]	15.9 µM	10 µM	
Cn1[nH]c(=O)c2c(Cl)cccc2c1=O			inhibition (Aorta [3]): inactive; inhibition (Aorta [4]): inactive
